Two compounds from publication PMC11932705 (Results in chemistry, 2024) can be followed below.

For this test, the system named is adult S. mansoni. Put plainly: Single-concentration phenotypic severity score assay on adult worms. Format: cell-based, Schistosoma mansoni. The note with it: severity score assay at 5 μM. The procedure, abridged:
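Adult S. mansoni were exposed to test compound at 5 μM. Adherence, shape, density and mobility were scored visually at 2, 5, 24 and 48 h using a constrained set of phenotypic descriptors, each typically valued 1. The descriptor values were summed into a severity score from 0 (no activity) to 4 (maximal activity). Each compound was screened twice as a singleton and representative data are reported.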

“Also recorded” adds a separate entry of the source.

Regarding `O=C(Nc1cccc(C(F)(F)F)c1)c1cccc(C(F)(F)F)c1` [compound 33, 3-(Trifluoromethyl)-N-(3-(trifluoromethyl)phenyl)benzamide], the “Antischistosomal activity in words” value is given as “potency is lost”.
The result for `O=C(Nc1cc(C(F)(F)F)cnn1)c1ccc(C(F)(F)F)cc1` [compound 49, 4-(Trifluoromethyl)-N-(5-(trifluoromethyl)pyridazin-3-yl)benzamide] reads “abolished activity; also recorded: inactive against the worm”.
